Test results taken from ChEMBL document CHEMBL5712908, “A genome-wide RNAi screen reveals essential therapeutic targets of breast cancer stem cells” (2019).
Activity calls are given as the source filed them. The calls are words filed in the database; no cut-off is given here.

How the values were obtained:
SUM-159-PT [1] = experiment: Anticancer activity against human SUM159 cells assessed as decrease in ALDHbr cells at 2 nM by LSR2 cytometer analysis; assay type: functional, cell-based
In short: (§1)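 Cells continuously exposed to drug for 72 h in adherent culture; single-cell suspensions stained with ALDEFLUOR kit and ALDH-high population measured by flow cytometry (LSR2) against a DEAB control. Residual ALDHbr proportion reported (n = 8), mean ± SD, Student's t-test.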

SUM149PT [2] = experiment: Anticancer activity against human SUM149 cells assessed as decrease in ALDHbr cells at 2 nM by LSR2 cytometer analysis; assay type: functional, cell-based; in short: as §1
SUM149PT [3] = experiment: Anticancer activity against human SUM149 cells assessed as decrease primary tumor sphere formation at 2 nM incubated for 72 hrs by Extreme limiting dilution analysis; assay type: functional, cell-based
In short: (§2)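 Cells given drug (2 nM when combined with other agents) for 72 h in adherent culture, then plated as single cells in ultra-low attachment 96-well plates in serum-free mammary epithelium basal medium at 25/10/5/3/2/1 cells per well (18–36 wells per condition). Wells holding ≥1 sphere at 10 days scored positive. Sphere-forming frequency by extreme limiting dilution analysis, pairwise chi-square, n = 4.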

SUM-159-PT [4] = experiment: Anticancer activity against human SUM159 cells assessed as decrease primary tumor sphere formation at 2 nM incubated for 72 hrs by Extreme limiting dilution analysis; assay type: functional, cell-based; in short: as §2
Proteasome [5] = experiment: Inhibition of proteasome in human S68 cells assessed as K-score by measuring ALDHbr cells by LSR2 cytometer; conditions: condition breast cancer
In short: (§3)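 Breast cancer lines exposed continuously for 72 h in adherent culture to a range of doses centred on the MTS-derived IC50 (72 h MTS, absorbance 540 nm). ALDHbr fraction measured by ALDEFLUOR flow cytometry (LSR2) with DEAB control. K-score = linear regression coefficient between untreated condition and the log10 dose at which ALDHbr proportion changes by 50% versus control.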

Proteasome [6] = experiment: Inhibition of proteasome in human BrCa-MZ-01 cells assessed as K-score by measuring ALDHbr cells by LSR2 cytometer; conditions: condition breast cancer; in short: as §3
Proteasome [7] = experiment: Inhibition of proteasome in human MDA-MB-436 cells assessed as K-score by measuring ALDHbr cells by LSR2 cytometer; conditions: condition breast cancer; in short: as §3
Proteasome [8] = experiment: Inhibition of proteasome in human SUM159 cells assessed as K-score by measuring ALDHbr cells by LSR2 cytometer; conditions: condition breast cancer; in short: as §3
Proteasome [9] = experiment: Inhibition of proteasome in human SUM149 cells assessed as K-score by measuring ALDHbr cells by LSR2 cytometer; conditions: condition breast cancer; in short: as §3
SUM149PT [10] = experiment: Anticancer activity against human SUM149 cells assessed as ALDHbr cells by LSR2 cytometer (reference value: 6.8%); assay type: functional; in short: as §1
[11] = molecular target: Histone-lysine N-methyltransferase EZH2 (Homo sapiens) (UniProt Q15910); experiment: Inhibition of EZH2 in human SUM159 cells assessed as increase in ALDHbr cells by LSR2 cytometer (reference value: 4.8%); assay type: cell-based; parameters: scale not given: the % may be the effect or the level left; conditions: dose 0.0 µM
Histone-lysine N-methyltransferase EZH2 (Homo sapiens), sequence (Q15910 whole entry, looked up): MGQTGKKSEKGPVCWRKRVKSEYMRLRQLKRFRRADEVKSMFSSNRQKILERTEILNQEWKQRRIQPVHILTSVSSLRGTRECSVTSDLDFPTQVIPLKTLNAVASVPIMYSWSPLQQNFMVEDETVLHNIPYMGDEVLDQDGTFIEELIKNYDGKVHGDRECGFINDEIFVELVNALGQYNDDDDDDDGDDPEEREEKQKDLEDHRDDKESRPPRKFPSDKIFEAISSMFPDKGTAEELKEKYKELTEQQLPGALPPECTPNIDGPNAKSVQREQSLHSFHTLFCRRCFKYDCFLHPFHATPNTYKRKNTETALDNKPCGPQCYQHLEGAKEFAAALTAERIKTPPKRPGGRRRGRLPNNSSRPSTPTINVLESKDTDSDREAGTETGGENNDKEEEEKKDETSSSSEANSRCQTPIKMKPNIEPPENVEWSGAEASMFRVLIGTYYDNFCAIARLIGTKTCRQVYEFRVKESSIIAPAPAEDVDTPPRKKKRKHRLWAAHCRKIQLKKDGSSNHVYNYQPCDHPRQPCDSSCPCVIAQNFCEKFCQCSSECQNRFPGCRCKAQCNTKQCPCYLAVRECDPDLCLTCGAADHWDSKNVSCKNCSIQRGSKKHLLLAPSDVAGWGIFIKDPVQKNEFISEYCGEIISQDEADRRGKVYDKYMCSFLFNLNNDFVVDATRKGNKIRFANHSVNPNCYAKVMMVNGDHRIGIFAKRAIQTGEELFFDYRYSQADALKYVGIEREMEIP
In short: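 SUM159 cells exposed continuously for 72 h in adherent culture to graded doses centred on the IC50. ALDHbr proportion measured by ALDEFLUOR flow cytometry (LSR2) with DEAB as negative control; n = 10.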

[12] = molecular target: Runt-related transcription factor 1 (Homo sapiens) (UniProt Q01196); experiment: Inhibition of RUNX1 in human MDA-MB-436 cells assessed as K-score by measuring ALDHbr cells by LSR2 cytometer; assay type: cell-based
Runt-related transcription factor 1 (Homo sapiens), sequence (Q01196 whole entry): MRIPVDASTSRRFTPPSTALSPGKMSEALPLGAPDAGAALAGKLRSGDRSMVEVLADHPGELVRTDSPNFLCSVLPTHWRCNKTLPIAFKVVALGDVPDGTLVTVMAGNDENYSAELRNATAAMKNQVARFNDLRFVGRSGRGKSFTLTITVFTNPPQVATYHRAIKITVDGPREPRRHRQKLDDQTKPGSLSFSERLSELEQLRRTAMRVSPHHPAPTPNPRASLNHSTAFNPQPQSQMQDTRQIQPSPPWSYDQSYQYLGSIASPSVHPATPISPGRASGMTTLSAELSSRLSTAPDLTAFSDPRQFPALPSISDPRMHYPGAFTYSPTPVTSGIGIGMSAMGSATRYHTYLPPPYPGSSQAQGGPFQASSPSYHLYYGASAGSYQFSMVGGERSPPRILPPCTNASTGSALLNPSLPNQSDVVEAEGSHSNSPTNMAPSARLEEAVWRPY
In short: (§4)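 Cell lines exposed for 72 h in adherent culture to a range of concentrations centred on the MTS-derived IC50. ALDHbr proportion measured by ALDEFLUOR flow cytometry (LSR2). K-score is the linear regression coefficient, on log10-transformed doses, between the untreated condition and the dose predicted to give a 50% decrease or increase in ALDHbr proportion versus control.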

[13] = molecular target: Runt-related transcription factor 1 (Homo sapiens) (UniProt Q01196); experiment: Inhibition of RUNX1 in human SUM149 cells assessed as K-score by measuring ALDHbr cells by LSR2 cytometer; assay type: cell-based; in short: as §4
[14] = molecular target: Runt-related transcription factor 1 (Homo sapiens) (UniProt Q01196); experiment: Inhibition of RUNX1 in human SUM159 cells assessed as K-score by measuring ALDHbr cells by LSR2 cytometer; assay type: cell-based; in short: as §4
[15] = molecular target: Runt-related transcription factor 1 (Homo sapiens) (UniProt Q01196); experiment: Inhibition of RUNX1 in human S68 cells assessed as K-score by measuring ALDHbr cells by LSR2 cytometer; assay type: cell-based; in short: as §4
[16] = molecular target: Runt-related transcription factor 1 (Homo sapiens) (UniProt Q01196); experiment: Inhibition of RUNX1 in human BrCa-MZ-01 cells assessed as K-score by measuring ALDHbr cells by LSR2 cytometer; assay type: cell-based; in short: as §4
SUM-159-PT [17] = experiment: Anticancer activity against human SUM159 cells assessed as decrease in secondary tumor sphere formation incubated for 72 hrs by Extreme limiting dilution analysis; assay type: functional, cell-based
In short: (§5)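 Cells drug-treated in adherent culture for 72 h, then plated as single cells in ultra-low attachment 96-well plates in serum-free mammary epithelium basal medium. Plating at 25/10/5/3/2/1 cells per well, 18–36 wells per condition. Wells with ≥1 sphere after 10 days scored positive. Secondary spheres were made by dissociating primary spheres. Frequency by ELDA; n = 4; pairwise chi-square test.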

SUM-159-PT [18] = experiment: Anticancer activity against human SUM159 cells assessed as decrease in primary tumor sphere formation incubated for 72 hrs by Extreme limiting dilution analysis; assay type: functional, cell-based; in short: as §5

SMILES: CC(=O)O[C@@]12CO[C@@H]1C[C@H](O)[C@@]1(C)C(=O)[C@H](O)C3=C(C)[C@@H](OC(=O)[C@H](O)[C@@H](NC(=O)OC(C)(C)C)c4ccccc4)C[C@@](O)([C@@H](OC(=O)c4ccccc4)[C@H]21)C3(C)C
- Activity (SUM-159-PT [1]): inactive
- Activity (SUM149PT [2]): inactive
- Activity (SUM149PT [3]): inactive
- Activity (SUM-159-PT [4]): inactive

SMILES: CC(C)C[C@H](NC(=O)[C@H](Cc1ccccc1)NC(=O)c1cnccn1)B(O)O [BORTEZOMIB]
- Activity (Proteasome [5]): -0.14
- Activity (Proteasome [6]): -0.07
- Activity (Proteasome [7]): -0.06
- Activity (Proteasome [8]): 0.07
- Activity (Proteasome [9]): -0.11

SMILES: CCN(CC)c1ccc(C=O)cc1
- Activity (SUM149PT [10]): 0.3%
- Activity [11]: 0.2%

SMILES: CC(C)C[C@H](NC(=O)[C@H](CCc1ccccc1)NC(=O)CN1CCOCC1)C(=O)N[C@@H](Cc1ccccc1)C(=O)N[C@@H](CC(C)C)C(=O)[C@@]1(C)CO1 [CARFILZOMIB]
- Activity (Proteasome [5]): -0.09
- Activity (Proteasome [6]): -0.08
- Activity (Proteasome [7]): -0.08
- Activity (Proteasome [8]): 0.01
- Activity (Proteasome [9]): -0.03

SMILES: O=C1CN=C(c2ccc[nH]2)c2cc(Cl)ccc2N1
- Activity [12]: 0
- Activity [13]: -0.04
- Activity [14]: 0.09
- Activity [15]: -0.07
- Activity [16]: -0.04

SMILES: CC#C[C@]1(O)CC[C@H]2[C@@H]3CCC4=CC(=O)CCC4=C3[C@@H](c3ccc(N(C)C)cc3)C[C@@]21C
- Activity (SUM-159-PT [17]): Active
- Activity (SUM-159-PT [18]): Active
